Data reported in ChEMBL document CHEMBL4130378, “Discovery of pentacyclic triterpene 3β-ester derivatives as a new class of cholesterol ester transfer protein inhibitors” (Eur J Med Chem, 2017).
Each block holds one compound with its values, some of them ahead of it.

Columns and labels:
[1] = molecular target: T1, Cholesteryl ester transfer protein (Homo sapiens, UniProt P11597); assay: Inhibition of recombinant human CETP after 3 hrs using fluorescent cholesteryl containing HDL after 3 hrs by fluorescence assay; conditions: read-out: IC50
T1 sequence (P11597 whole entry): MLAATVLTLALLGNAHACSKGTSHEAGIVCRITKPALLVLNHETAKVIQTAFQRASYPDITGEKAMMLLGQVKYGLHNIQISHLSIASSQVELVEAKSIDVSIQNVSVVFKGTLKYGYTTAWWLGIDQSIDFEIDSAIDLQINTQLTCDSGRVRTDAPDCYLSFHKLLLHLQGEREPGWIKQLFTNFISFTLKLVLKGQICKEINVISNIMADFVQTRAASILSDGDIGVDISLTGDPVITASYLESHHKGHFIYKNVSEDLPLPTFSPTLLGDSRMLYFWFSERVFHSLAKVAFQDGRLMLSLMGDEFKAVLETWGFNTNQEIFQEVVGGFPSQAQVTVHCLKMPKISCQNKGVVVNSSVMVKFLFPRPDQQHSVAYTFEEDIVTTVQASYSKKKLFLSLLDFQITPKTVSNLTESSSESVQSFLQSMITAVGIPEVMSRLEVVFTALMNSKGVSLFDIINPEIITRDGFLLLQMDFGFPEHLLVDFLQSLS

Cavia porcellus [2] = assay: Hypolipidemic activity in normal fed guinea pig model assessed as reduction in plasma LDL cholesterol levels at 30 mg/kg administered via oral gavage as qd for 14 days measured 2 hrs post dose on day 14 relative to control; assay type: functional; parameters: scale not given: the % may be the effect or the level left
How it was run: (§1)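 Male guinea pigs, 12 weeks old, on normal diet. Gavage at 30 mg/kg once daily for two weeks. Retro-orbital plasma collected 2 h after dosing on day 14. HDL-C and LDL-C reported as mean ± SD (n ≥ 6) versus vehicle control group.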

Cavia porcellus [3] = assay: Antihyperlipidemic activity in normal fed guinea pig model assessed as increase in plasma HDL cholesterol level at 30 mg/kg administered via oral gavage as qd for 14 days measured 2 hrs post dose on day 14 relative to control; assay type: functional; how it was run: as §1
Cavia porcellus [4] = assay: Drug metabolism in normal fed guinea pig assessed as formation of oleanolic acid at 30 mg/kg administered via oral gavage by LC-MS/MS analysis; assay type: ADME, organism-based; conditions: in vivo
[5] = Terminal half life in normal fed guinea pig at 30 mg/kg administered via oral gavage by LC-MS/MS analysis; assay type: ADME, organism-based, Cavia porcellus; conditions: in vivo, read-out: beta t1/2 (converted)
Cavia porcellus [6] = assay: Hypolipidemic activity in high-fat fed guinea pig model assessed as reduction in plasma triglyceride levels at 30 mg/kg administered via oral gavage as qd for 14 days measured 2 hrs post dose on day 14 relative to control; assay type: functional; parameters: scale not given: the % may be the effect or the level left
How it was run: (§2)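 Male guinea pigs, 12 weeks old, fed a high-fat diet (2.5% coconut oil, 0.25% cholesterol) for two weeks. Gavage at 30 mg/kg once daily for two weeks while the diet continued. Plasma taken retro-orbitally 2 h after the day-14 dose. HDL-C, LDL-C, TG and TC reported as mean ± SD (n ≥ 6) versus the untreated high-fat model group.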

Mus musculus [7] = assay: Hypolipidemic activity in transgenic ap2-CETPTg mouse model assessed as reduction in plasma total cholesterol levels at 30 mg/kg, po qd for 14 days measured 2 hrs post dose on day 14 by automated lipid analyzer relative to control; assay type: functional; parameters: scale not given: the % may be the effect or the level left
How it was run: (§3)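 ap2-CETPTg mice, which express human CETP in adipose tissue. Oral 30 mg/kg once daily for two weeks in DMSO/cremophor/saline 3:4:93. Retro-orbital blood drawn 2 h after the day-14 dose. HDL-C, LDL-C, TG and TC measured on an automated lipid analyzer, mean ± SD (n ≥ 6), versus control group.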

Cavia porcellus [8] = assay: Toxicity in normal fed guinea pig model assessed as effect on systolic blood pressure at 30 mg/kg administered via oral gavage as qd for 14 days; assay type: organism-based; conditions: in vivo, 336 h
[9] = Aqueous solubility of the compound; assay type: physicochemical; conditions: buffer
[10] = MRT (0 to 48 hrs) in normal fed guinea pig at 30 mg/kg administered via oral gavage by LC-MS/MS analysis; assay type: ADME, organism-based, Cavia porcellus; conditions: in vivo
[11] = Tmax in normal fed guinea pig at 30 mg/kg administered via oral gavage by LC-MS/MS analysis; assay type: ADME, organism-based, Cavia porcellus; conditions: in vivo
Cavia porcellus [12] = assay: Antihyperlipidemic activity in high-fat fed guinea pig model assessed as increase in plasma HDL cholesterol level at 30 mg/kg administered via oral gavage as qd for 14 days measured 2 hrs post dose on day 14 relative to control; assay type: functional; how it was run: as §2
[13] = AUC (0 to 48 hrs) in normal fed guinea pig at 30 mg/kg administered via oral gavage by LC-MS/MS analysis; assay type: ADME, organism-based, Cavia porcellus; parameters: time < 48 hr, dose 30 mg/kg, route oral; conditions: in vivo
Cavia porcellus [14] = assay: Hypolipidemic activity in high-fat fed guinea pig model assessed as reduction in plasma total cholesterol levels at 30 mg/kg administered via oral gavage as qd for 14 days measured 2 hrs post dose on day 14 relative to control; assay type: functional; parameters: scale not given: the % may be the effect or the level left; how it was run: as §2
Cavia porcellus [15] = assay: Toxicity in high-fat fed guinea pig model assessed as effect on systolic blood pressure at 30 mg/kg administered via oral gavage as qd for 14 days; assay type: organism-based; conditions: in vivo, 336 h
[16] = AUC (0 to infinity) in normal fed guinea pig at 30 mg/kg administered via oral gavage by LC-MS/MS analysis; assay type: ADME, organism-based, Cavia porcellus; parameters: dose 30 mg/kg, route oral, time infinity; conditions: in vivo
Mus musculus [17] = assay: Hypolipidemic activity in transgenic ap2-CETPTg mouse model assessed as reduction in plasma triglyceride levels at 30 mg/kg, po qd for 14 days measured 2 hrs post dose on day 14 by automated lipid analyzer relative to control; assay type: functional; parameters: scale not given: the % may be the effect or the level left; how it was run: as §3
[18] = Cmax in normal fed guinea pig at 30 mg/kg administered via oral gavage by LC-MS/MS analysis; assay type: ADME, organism-based, Cavia porcellus; parameters: dose 30 mg/kg, route oral; conditions: in vivo
[19] = Octanol-water partition coefficient, log P of the compound at pH 7.4 by HPLC based shake flask method; assay type: physicochemical
Cavia porcellus [20] = assay: Hypolipidemic activity in high-fat fed guinea pig model assessed as reduction in plasma LDL cholesterol levels at 30 mg/kg administered via oral gavage as qd for 14 days measured 2 hrs post dose on day 14 relative to control; assay type: functional; parameters: scale not given: the % may be the effect or the level left; how it was run: as §2
Mus musculus [21] = assay: Hypolipidemic activity in transgenic ap2-CETPTg mouse model assessed as reduction in plasma LDL cholesterol levels at 30 mg/kg, po qd for 14 days measured 2 hrs post dose on day 14 by automated lipid analyzer relative to control; assay type: functional; parameters: scale not given: the % may be the effect or the level left; how it was run: as §3
Mus musculus [22] = assay: Antihyperlipidemic activity in transgenic ap2-CETPTg mouse model assessed as increase in plasma HDL cholesterol levels at 30 mg/kg, po qd for 14 days measured 2 hrs post dose on day 14 by automated lipid analyzer relative to control; assay type: functional; how it was run: as §3
[23] = MRT (0 to infinity) in normal fed guinea pig at 30 mg/kg administered via oral gavage by LC-MS/MS analysis; assay type: ADME, organism-based, Cavia porcellus; conditions: in vivo

SMILES: CC1(C)CC[C@]2(C(=O)O)CC[C@]3(C)C(=CC[C@@H]4[C@@]5(C)CC[C@H](OC(=O)CCN6CCOCC6)C(C)(C)[C@@H]5CC[C@]43C)[C@@H]2C1
- IC50 [1]: 68.5 µM

SMILES: CC1(C)CC[C@]2(C(=O)O)CC[C@]3(C)C(=CC[C@@H]4[C@@]5(C)CC[C@H](OC(=O)CCCC(=O)O)C(C)(C)[C@@H]5CC[C@]43C)[C@@H]2C1
- IC50 [1]: 3.5 µM

SMILES: CC1(C)CC[C@]2(C(=O)O)CC[C@]3(C)C(=CC[C@@H]4[C@@]5(C)CC[C@H](OC(=O)CCCCC(=O)O)C(C)(C)[C@@H]5CC[C@]43C)[C@@H]2C1
- IC50 [1]: 7 µM

SMILES: CC1(C)CC[C@]2(C(=O)O)CC[C@]3(C)C(=C2C1)CC[C@@H]1[C@@]2(C)CC[C@H](OC(=O)CCCC(=O)O)C(C)(C)[C@@H]2CC[C@]13C
- IC50 [1]: 10.3 µM

SMILES: CC1(C)CC[C@]2(C(=O)O)CC[C@]3(C)C(=CC[C@@H]4[C@@]5(C)CC[C@H](OC(=O)CCC(=O)NCCS(=O)(=O)O)C(C)(C)[C@@H]5CC[C@]43C)[C@@H]2C1
- IC50 [1]: 23.1 µM

The next lines start with results.

- IC50 [1]: 38 µM
SMILES: C=C(C)[C@@H]1CC[C@]2(C(=O)O)CC[C@]3(C)[C@H](CC[C@@H]4[C@@]5(C)CC[C@H](OC(=O)CCCC(=O)O)C(C)(C)[C@@H]5CC[C@]43C)[C@@H]12

- IC50 [1]: 38.9 µM
SMILES: CC1(C)CC[C@]2(C(=O)OCC(=O)O)CC[C@]3(C)C(=CC[C@@H]4[C@@]5(C)CC[C@H](OC(=O)CCCC(=O)O)C(C)(C)[C@@H]5CC[C@]43C)[C@@H]2C1

- Drug metabolism (Cavia porcellus [4]): Metabolite_Detected
- half-life [5]: 1120 min
- solubility [9]: Soluble
- MRT last [10]: 14.9 h
- Tmax [11]: 1.46 h
- AUC(0-t) at 48 h [13]: 9340 ng·h/mL
- AUC(0-inf) [16]: 10900 ng·h/mL
- Cmax [18]: 1270 ng/mL
- logD [19]: 0.49
- IC50 [1]: 2.3 µM
- MRT inf [23]: 23.4 h
SMILES: CC1(C)CC[C@]2(C(=O)O)CC[C@]3(C)C(=CC[C@@H]4[C@@]5(C)CC[C@H](OC(=O)c6ccccc6C(=O)O)C(C)(C)[C@@H]5CC[C@]43C)[C@@H]2C1
- Activity (Cavia porcellus [2]): 19.8%
- Activity (Cavia porcellus [3]): 32.3%
- Activity (Cavia porcellus [6]): 27.3%
- Activity (Mus musculus [7]): 5.8%
- Activity (Cavia porcellus [8]): Non-Toxic
- Activity (Cavia porcellus [12]): 72.8%
- Activity (Cavia porcellus [14]): 20.3%
- Activity (Cavia porcellus [15]): Non-Toxic
- Activity (Mus musculus [17]): 29.3%
- Activity (Cavia porcellus [20]): 40.8%
- Activity (Mus musculus [21]): 34.2%
- Activity (Mus musculus [22]): 11.1%

- IC50 [1]: 3.4 µM
SMILES: C[C@H]1[C@H](C)CC[C@]2(C(=O)O)CC[C@]3(C)C(=CC[C@@H]4[C@@]5(C)CC[C@H](OC(=O)CCCC(=O)O)C(C)(C)[C@@H]5CC[C@]43C)[C@H]12
